This is an account of results in publication PMC9053626 (RSC Advances, 2020).

Series [1] relates to 4T1 cell tumor-bearing xenograft model. Put plainly: In vivo antitumor study and histological evaluation. Also on record: species or system female BABL/c mice. A digest of the protocol: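 Orthotopic 4T1 model: 0.1 mL of 4T1 cells (1 × 107 mL−1) injected into the fourth pair of breast pads. At 50–100 mm3 tumours, mice randomised into three groups (n = 6). Killed day 14; heart, liver, lung, spleen, kidney and tumour fixed in 10% formaldehyde for H&E.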

The next series has as its system 4T1 cells. As to the kind of experiment: MTT cytotoxicity assay. The settings on record: Mus musculus. Type of series: cell-based, murine. A digest of the protocol: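 4T1 cells grown in 1640 medium with 5% FBS and 1% penicillin/streptomycin at 37 °C, 5% CO2. Seeded at 2000 cells/well for 24 h, then exposed to a range of test concentrations for 48 h or 72 h. Washed twice with cold PBS, given fresh medium plus MTT for 4 h, formazan dissolved in DMSO, A570 read. Inhibition rate calculated relative to untreated control absorbance.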

For series [2] the following is noted: release medium vs anhydrous ethanol; cited from earlier work.

SMILES strings stand for the structures.

`C[C@H]1[C@@H](O)O[C@@H]2O[C@@]3(C)CC[C@H]4[C@H](C)CC[C@@H]1[C@@]24OO3` [DHA-Sol, Dihydroartemisinin] gave a tumor volume in series [1] (after 14 days, i.v. 0.07 mmol DHA kg^−1 on days 1, 3, 5, 7, 9, saline group 3309.68 ± 441.61) of 867.27 ± 117.43 mm^3. Further, the “body weight change versus saline group” value in series [1] (end of the experiment, p > 0.1) was “a significant change in the body weight of rats was not observed”. The “survival of mice during the experiment” value in series [1] (n = 6 per group, 0.07 mmol DHA kg^−1 i.v. five times) was “two mice treated with the DHA-Sol group died during the experiment”. Moreover, the IC50 in the series on 4T1 cells (4T1, 48 h) worked out at 2.31 ± 0.1 µM; in the series with 4T1 cells (4T1, 72 h), 0.62 ± 0.02 µM. Also, in series [2], the “stability of DHA in the release medium” value is recorded as “degraded quickly in the release medium”.
